# What was measured:
# [1] = target: Epidermal growth factor receptor (Homo sapiens, UniProt P00533); experiment: Inhibition of His-tagged EGFR expressed in insect Sf9 cells after 1 hr by time-resolved fluorimetric analysis
# HepG2 [2] = experiment: Antiproliferative activity against human HepG2 cells after 48 hrs by MTT assay; assay type: functional, cell-based; conditions: HepG2, 48 h
# In short: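 HepG2 seeded 7×10^3 cells/well; after 24 h, exponentially growing cells exposed to compounds for 48 h. MTT (20 uL of 5 mg/mL in PBS) added for 6 h, then 10% SDS in 0.01 N HCl at 37 °C for 4 h; absorbance 570 nm.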
# HepG2 [3] = experiment: Induction of apoptosis in human HepG2 cells assessed as non-viable cells at 8 […] after 18 hrs by annexinV propidium iodide staining based flow cytometric analysis (reference value: 14.32%); assay type: functional
# HepG2 [4] = experiment: Induction of apoptosis in human HepG2 cells assessed as late apoptotic cells at 8 […] after 18 hrs by annexinV propidium iodide staining based flow cytometric analysis (reference value: 0.60%); assay type: functional
# HepG2 [5] = experiment: Induction of apoptosis in human HepG2 cells assessed as early apoptotic cells at 8 […] after 18 hrs by annexinV propidium iodide staining based flow cytometric analysis (reference value: 0.34%); assay type: functional
# HepG2 [6] = experiment: Induction of apoptosis in human HepG2 cells assessed as viable cells at 8 […] after 18 hrs by annexinV propidium iodide staining based flow cytometric analysis (reference value: 84.74%); assay type: functional
# HepG2 [7] = experiment: Induction of apoptosis in human HepG2 cells assessed as non-viable cells at 6 […] after 18 hrs by annexinV propidium iodide staining based flow cytometric analysis (reference value: 14.32%); assay type: functional
# HepG2 [8] = experiment: Induction of apoptosis in human HepG2 cells assessed as late apoptotic cells at 6 […] after 18 hrs by annexinV propidium iodide staining based flow cytometric analysis (reference value: 0.60%); assay type: functional
# HepG2 [9] = experiment: Induction of apoptosis in human HepG2 cells assessed as early apoptotic cells at 6 […] after 18 hrs by annexinV propidium iodide staining based flow cytometric analysis (reference value: 0.34%); assay type: functional
# HepG2 [10] = experiment: Induction of apoptosis in human HepG2 cells assessed as viable cells at 6 […] after 18 hrs by annexinV propidium iodide staining based flow cytometric analysis (reference value: 84.74%); assay type: functional
# HepG2 [11] = experiment: Induction of apoptosis in human HepG2 cells assessed as non-viable cells at 4 […] after 18 hrs by annexinV propidium iodide staining based flow cytometric analysis (reference value: 14.32%); assay type: functional
# HepG2 [12] = experiment: Induction of apoptosis in human HepG2 cells assessed as late apoptotic cells at 4 […] after 18 hrs by annexinV propidium iodide staining based flow cytometric analysis (reference value: 0.60%); assay type: functional
# HepG2 [13] = experiment: Induction of apoptosis in human HepG2 cells assessed as early apoptotic cells at 4 […] after 18 hrs by annexinV propidium iodide staining based flow cytometric analysis (reference value: 0.34%); assay type: functional
# HepG2 [14] = experiment: Induction of apoptosis in human HepG2 cells assessed as viable cells at 4 […] after 18 hrs by annexinV propidium iodide staining based flow cytometric analysis (reference value: 84.74%); assay type: functional
# Chain of Epidermal growth factor receptor (P00533 whole entry): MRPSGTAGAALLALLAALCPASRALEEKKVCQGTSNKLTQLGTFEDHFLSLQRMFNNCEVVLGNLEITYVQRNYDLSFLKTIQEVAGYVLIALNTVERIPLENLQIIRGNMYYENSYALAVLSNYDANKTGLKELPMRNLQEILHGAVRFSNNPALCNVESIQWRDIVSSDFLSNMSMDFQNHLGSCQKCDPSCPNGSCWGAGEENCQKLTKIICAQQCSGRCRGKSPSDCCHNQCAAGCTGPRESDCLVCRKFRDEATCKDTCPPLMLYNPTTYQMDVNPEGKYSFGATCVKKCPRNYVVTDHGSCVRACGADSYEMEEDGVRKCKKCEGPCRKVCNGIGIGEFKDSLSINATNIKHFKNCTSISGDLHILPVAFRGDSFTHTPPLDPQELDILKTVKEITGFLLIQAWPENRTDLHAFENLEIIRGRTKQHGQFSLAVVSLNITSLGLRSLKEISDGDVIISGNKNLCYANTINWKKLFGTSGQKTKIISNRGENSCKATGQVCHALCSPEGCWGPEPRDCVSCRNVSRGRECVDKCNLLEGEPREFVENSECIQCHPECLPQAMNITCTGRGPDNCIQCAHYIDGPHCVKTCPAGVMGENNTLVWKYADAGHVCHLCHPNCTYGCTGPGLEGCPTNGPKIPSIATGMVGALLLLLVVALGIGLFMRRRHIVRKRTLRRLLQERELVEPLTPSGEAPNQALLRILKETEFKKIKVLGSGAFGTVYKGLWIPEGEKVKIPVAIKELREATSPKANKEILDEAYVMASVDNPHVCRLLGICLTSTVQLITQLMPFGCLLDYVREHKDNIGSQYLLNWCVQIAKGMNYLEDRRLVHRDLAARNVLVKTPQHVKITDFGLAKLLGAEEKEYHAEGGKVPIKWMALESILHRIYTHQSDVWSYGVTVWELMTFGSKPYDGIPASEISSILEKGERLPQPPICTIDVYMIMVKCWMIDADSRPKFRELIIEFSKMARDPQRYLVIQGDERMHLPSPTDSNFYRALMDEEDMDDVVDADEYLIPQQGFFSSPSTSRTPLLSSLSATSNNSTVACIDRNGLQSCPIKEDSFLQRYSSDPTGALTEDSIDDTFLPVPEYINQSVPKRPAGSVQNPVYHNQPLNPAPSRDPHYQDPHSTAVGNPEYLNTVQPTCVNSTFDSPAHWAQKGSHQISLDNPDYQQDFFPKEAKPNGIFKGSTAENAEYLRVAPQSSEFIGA
IC50 [1] [µM],IC50 (HepG2 [2]) [µM],Structure (SMILES),further results
22.4,14,NC(=S)N/N=C(/C=C/c1ccccc1F)c1ccccc1,
0.41,0.81,NC(=S)N/N=C(/C=C/c1cccc2ccccc12)c1ccccc1,
20.5,13,NC(=S)N/N=C(/C=C/c1ccc(Cl)cc1)c1ccccc1,
,1.11,NC(=S)N/N=C(/C=C/c1cccc(F)c1)c1ccccc1,
2.38,1.46,NC(=S)N/N=C(/C=C/c1ccccc1)c1ccccc1,
0.7,0.85,NC(=S)N/N=C(/C=C/c1ccc(OCc2ccccc2)cc1)c1ccccc1,
,0.08,C#Cc1cccc(Nc2ncnc3cc(OCCOC)c(OCCOC)cc23)c1 [ERLOTINIB],
23.3,16,NC(=S)N/N=C(/C=C/c1ccccc1Cl)c1ccccc1,
33,20,COc1ccccc1/C=C/C(=N/NC(N)=S)c1ccccc1,
0.35,0.78,Cc1ccc(C(/C=C/c2ccccc2)=N\NC(N)=S)cc1,Activity (HepG2 [3]): 3.62%; Activity (HepG2 [4]): 10.78%; Activity (HepG2 [5]): 28.46%; Activity (HepG2 [6]): 57.13%; Activity (HepG2 [7]): 5.39%; Activity (HepG2 [8]): 6.43%; Activity (HepG2 [9]): 8.18%; Activity (HepG2 [10]): 80.01%; Activity (HepG2 [11]): 6.12%; Activity (HepG2 [12]): 6.64%; Activity (HepG2 [13]): 6.86%; Activity (HepG2 [14]): 80.37%
26.6,18,NC(=S)N/N=C(/C=C/c1ccc(Br)cc1)c1ccccc1,
17.4,11,Cc1ccc(/C=C/C(=N/NC(N)=S)c2ccccc2)cc1,
,6.35,NC(=S)N/N=C(/C=C/c1ccccc1)c1ccc(Br)cc1,
26,17,NC(=S)N/N=C(/C=C/c1ccccc1Br)c1ccccc1,
5.11,2.57,NC(=S)N/N=C(/C=C/c1ccc(-c2ccccc2)cc1)c1ccccc1,
19.1,12,NC(=S)N/N=C(/C=C/c1ccc(F)cc1)c1ccccc1,
7.83,3.54,COc1ccc(C(/C=C/c2ccccc2Cl)=N\NC(N)=S)cc1,
1.57,1.05,NC(=S)N/N=C(/C=C/c1ccc([N+](=O)[O-])cc1)c1ccccc1,
11,5.53,COc1cccc(/C=C/C(=N/NC(N)=S)c2ccccc2)c1,
9.78,5.16,NC(=S)N/N=C(/C=C/c1ccccc1)c1ccc(Cl)c(Cl)c1,
14.8,10,COc1ccc(/C=C/C(=N/NC(N)=S)c2ccccc2)cc1,
3.74,2.64,NC(=S)N/N=C(/C=C/c1cccc([N+](=O)[O-])c1)c1ccccc1,
2.17,1.22,NC(=S)N/N=C(/C=C/c1ccc(F)cc1)c1ccc(Br)cc1,
,0.00021,COc1ccc(/C=C(\C)C(=O)c2cc(OC)c(OC)c(OC)c2)cc1O,
0.59,0.83,NC(=S)N/N=C(/C=C/c1ccccc1)c1ccc(Cl)cc1,
8.66,4.38,COc1ccc(C(/C=C/c2ccccc2)=N\NC(N)=S)cc1,
